From ChEMBL document CHEMBL1157618, “Noncovalent tripeptidyl benzyl- and cyclohexyl-amine inhibitors of the cysteine protease caspase-1” (J Med Chem, 2010) come the findings set out here.

The source made the active and inactive calls. The rule behind the calls is not given here.

The target in the first assay is T1, Caspase-3 (Homo sapiens) (UniProt P42574).
T1 sequence (whole entry): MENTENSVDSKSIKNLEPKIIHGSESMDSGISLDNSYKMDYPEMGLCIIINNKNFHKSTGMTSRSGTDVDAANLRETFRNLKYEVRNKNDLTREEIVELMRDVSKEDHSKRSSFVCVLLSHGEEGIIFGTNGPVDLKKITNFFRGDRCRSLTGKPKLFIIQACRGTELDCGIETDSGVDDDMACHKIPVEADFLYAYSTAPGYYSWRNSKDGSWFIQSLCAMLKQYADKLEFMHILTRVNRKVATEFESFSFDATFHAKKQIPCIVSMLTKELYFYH
Kind of assay: Inhibition of caspase 3.
With `CC(C)[C@H](NC(=O)c1ccc2ccccc2c1)C(=O)N[C@@H](C)C(=O)N[C@H](CNCc1ccccc1O)CC(=O)O`, the outcome was inactive.

The next assay has as its system HT-29. Description: Cytotoxicity against human HT-29 cells at <=200 uM after 24 hrs by MTT assay. Type of assay: functional, cell-based. An outline of the steps: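 HT29 colon cancer cells seeded at 1 × 10⁵ cells/well in RPMI 1640, adhered overnight at 37 °C, then exposed to various compound concentrations (up to 200 μM) for 24 h at 37 °C. MTT ([…] in RPMI 1640) added for 1 h at 37 °C; cells lysed, crystals dissolved in isopropanol, absorbance read at 570 nm.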
For `CC(C)[C@H](NC(=O)c1ccc2ccccc2c1)C(=O)N[C@@H](C)C(=O)N[C@H](CNCc1ccccc1)CC(=O)O`, the Activity result was “Not toxic”. The same measure, in the same setting: for `CC(C)[C@H](NC(=O)c1ccc2ccccc2c1)C(=O)N[C@@H](C)C(=O)N[C@@H](CC(=O)O)CN(C)Cc1ccccc1` the value was “Not toxic”; for `CC(C)[C@H](NC(=O)c1ccc2ccccc2c1)C(=O)N[C@@H](C)C(=O)N[C@H](CCCc1ccccc1)CC(=O)O`, “Not toxic”. Still for that read-out and setting: next, `COc1ccccc1CNC[C@H](CC(=O)O)NC(=O)[C@H](C)NC(=O)[C@@H](NC(=O)c1ccc2ccccc2c1)C(C)C`: “Not toxic”; `CC(C)[C@H](NC(=O)c1ccc2ccccc2c1)C(=O)N[C@@H](C)C(=O)N[C@H](CNCc1ccccc1O)CC(=O)O`: “Not toxic”; `CC(C)[C@H](NC(=O)c1ccc2ccccc2c1)C(=O)N[C@@H](C)C(=O)N[C@H](CNCc1ccc(O)cc1)CC(=O)O`: “Not toxic”. Still for that read-out and setting: for `CC(C)[C@H](NC(=O)c1ccc2ccccc2c1)C(=O)N[C@@H](C)C(=O)N[C@H](CNCc1ccccc1F)CC(=O)O` the value was “Not toxic”. Consider `CC(C)[C@H](NC(=O)c1ccc2ccccc2c1)C(=O)N[C@@H](C)C(=O)N[C@@H](CC(=O)O)CN(C)C1CCCCC1`, for which the Activity result is “Not toxic”.

For `CC(C)[C@H](NC(=O)c1ccc2ccccc2c1)C(=O)N[C@@H](C)C(=O)N[C@H](CNC1CCCCC1)CC(=O)O`, the Activity result is “Not toxic”. Still for that read-out and setting: next, `CC(C)[C@H](NC(=O)c1ccc2ccccc2c1)C(=O)N[C@@H](C)C(=O)N[C@H](CNCc1ccc(C(N)=O)cc1)CC(=O)O`: “Not toxic”; `CC(C)[C@H](NC(=O)c1ccc2ccccc2c1)C(=O)N[C@@H](C)C(=O)N[C@H](CNCc1ccc2c(c1)OCO2)CC(=O)O`: “Not toxic”.
